According to ChEMBL document CHEMBL1125880, “Structure-activity relationship of miltirone, an active central benzodiazepine receptor ligand isolated from Salvia miltiorrhiza Bunge (Danshen)” (J Med Chem, 1991):

Target: GABA-A receptor; anion channel
Assay: Potency related to miltirone (1) at the central benzodiazepine receptor was determined using [3H]flunitrazepam as radioligand
Type: protein-complex assay
Procedure, shortened: (§1)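 Calf cerebral cortical membranes incubated 45 min at 0 °C with [³H]flunitrazepam (1 nM) in 50 mM Tris-HCl pH 7.4, final volume 500 μL. Terminated by dilution with ice-cold buffer, rapid GF/B filtration and washes; filter radioactivity counted by liquid scintillation. Nonspecific binding defined with 10 μM diazepam. IC50 = concentration giving 50% inhibition of specific binding; mean ± SD of (n) determinations in duplicate. Unstable compounds tested immediately after preparation.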

Row | Structure (SMILES) | IC50 [µM]
1 | CC(C)C1=Cc2ccc3c(c2C(=O)C1=O)CC[C@@H](O)[C@]3(C)O | 17
2 | CCN(CC)C(=O)c1cccc2c1C(=O)C(=O)C(C(C)C)=C2 | > 30
3 | CCc1cccc2c1C(=O)C(=O)C(C(C)C)=C2 | > 200
4 | CC(C)C1=Cc2ccccc2C(=O)C1=O | > 50
5 | CC(C)C1=CC2=C(CCCC2)C(=O)C1=O | > 140
6 | Cc1cc2ccc3c(c2oc1=O)CCCC3 | > 40

More lines, now with the values ahead:

Row | IC50 [µM] | Structure (SMILES)
7 | 15 | CC(C)C1=Cc2ccc3c(c2C(=O)C1=O)CC[C@H](O)[C@]3(C)O
8 | 10 | CC1(C)CCCc2c1ccc1c2C(=O)C(=O)C=C1
9 | 9.1 | CC(C)C1=Cc2ncc3c(c2C(=O)C1=O)CCCC3
10 | 4.3 | CC(C)C1=Cc2cccc(C(=O)O)c2C(=O)C1=O
11 | 2 | CC(C)C1=Cc2ccc3c(c2C(=O)C1=O)CCCC3(C)O (stereo not drawn)
12 | 0.9 | CC(C)C1=Cc2ccc3c(c2C(=O)C1=O)CCCC3
13 | 0.56 | CC(C)C1=Cc2ccc3c(c2C(=O)C1=O)CCCC3=O
14 | 0.4 | CC1=Cc2ccc3c(c2C(=O)C1=O)CCCC3(C)C
15 | 0.32 | CC(C)C1=Cc2ccc3c(c2C(=O)C1=O)CCCC(=O)N3
16 | 0.31 | CC(C)C1=Cc2ccc3c(c2C(=O)C1=O)CCCCCC3
17 | 0.3 | CC(C)C1=Cc2ccc3c(c2C(=O)C1=O)CCCC3(C)C [MILTIRONE]
18 | 0.23 | CC(C)C1=Cc2ccc3c(c2C(=O)C1=O)CCCCC3
19 | 0.05 | CC(C)C1=Cc2cc3c4c(c2C(=O)C1=O)CCCC4CC3 (stereo not drawn)

Target: GABA-A receptor; anion channel
Assay: inhibition of [3H]flunitrazepam binding to GABA-A central Benzodiazepine receptor of bovine cerebral cortex membrane
Type: tissue-based, Bos taurus
Procedure, shortened: as §1

Row | IC50 [µM] | Structure (SMILES)
20 | > 40 | C=Cc1cccc2c1C(=O)C(=O)C(C(C)C)=C2
21 | 20 | CC(C)C1=Cc2cccc(-c3ccccc3)c2C(=O)C1=O
22 | 4.4 | CC1=CCCc2c1ccc1c2C(=O)C(=O)C(C(C)C)=C1
23 | 20 | O=C1C=Cc2ccc3c(c2C1=O)CCCC3
